Calls of active or inactive are those of the source. The calls are words filed in the database; no cut-off is given here.
Biological target: T1, Monoglyceride lipase (Rattus norvegicus, UniProt Q8R431)
T1 sequence (Q8R431 whole entry): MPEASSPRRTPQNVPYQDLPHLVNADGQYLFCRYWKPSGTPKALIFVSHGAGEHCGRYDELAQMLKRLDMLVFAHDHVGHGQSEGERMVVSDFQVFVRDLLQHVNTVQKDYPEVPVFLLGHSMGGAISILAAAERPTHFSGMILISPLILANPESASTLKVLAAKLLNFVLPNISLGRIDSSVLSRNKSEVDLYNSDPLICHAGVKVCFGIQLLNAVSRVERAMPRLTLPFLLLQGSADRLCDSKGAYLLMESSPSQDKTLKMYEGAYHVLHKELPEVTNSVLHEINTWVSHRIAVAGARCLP
Experiment: Inhibition of recombinant rat MGL expressed in human HeLa cells using 2-oleoylglycerol as substrate preincubated for 10 mins followed by substrate addition and measured after 10 mins by LC-MS analysis
Format: cell-based
Conditions: not given

Question: For `O=c1c2ccccc2sn1NCc1ccc(-c2ccccc2)cc1`, which IC50 is on record?
Answer: 0.322 µM

Question: With `O=c1c2cc(O)ccc2sn1CCc1ccccc1` as the compound, how does the IC50 read?
Answer: 0.135 µM

Question: With `O=c1c2ccccc2sn1NCCCCCNn1sc2ccccc2c1=O` as the compound, how does the IC50 read?
Answer: 0.0115 µM

Question: With `COc1ccc2c(=O)n(CCc3ccccc3)sc2c1` as the compound, how does the IC50 read?
Answer: 0.512 µM

Question: Which IC50 does the source give for `Cn1sc2ccccc2c1=O` here?
Answer: 0.0595 µM

Question: Which IC50 does the source give for `O=c1c2ccccc2sn1CCCCCCN1CCCCC1` here?
Answer: 0.195 µM

Question: For `O=c1[nH]sc2ccccc12`, which IC50 is on record?
Answer: 0.306 µM

Question: Which IC50 does the source give for `O=c1c2ccccc2sn1NCCCCCCNn1sc2ccccc2c1=O` here?
Answer: 0.0168 µM

Question: Which IC50 does the source give for `O=c1c2ccccc2sn1CCc1cccc2ccccc12` here?
Answer: 0.0218 µM

Question: With `O=c1c2ccccc2sn1C1CCCCC1` as the compound, how does the IC50 read?
Answer: 0.0555 µM

Question: With `O=C(O)c1ccc(CNn2sc3ccccc3c2=O)cc1` as the compound, how does the IC50 read?
Answer: 0.278 µM

Question: Which IC50 does the source give for `COc1ccc2sn(CCc3ccccc3)c(=O)c2c1` here?
Answer: 0.568 µM

Question: With `O=c1c2ccc([N+](=O)[O-])cc2sn1CCc1ccccc1` as the compound, how does the IC50 read?
Answer: 0.238 µM

Question: Which IC50 does the source give for `O=c1c2ccccc2sn1NCc1ccccc1` here?
Answer: 0.0195 µM

Question: For `CN(Cc1ccccc1)n1sc2ccccc2c1=O`, which IC50 is on record?
Answer: 0.189 µM

Question: With `O=c1c2cc([N+](=O)[O-])ccc2sn1CCc1ccccc1` as the compound, how does the IC50 read?
Answer: 0.163 µM

Question: With `O=c1ccsn1CCc1ccccc1` as the compound, how does the IC50 read?
Answer: 0.759 µM

Question: For `COC(=O)c1ccc(CNn2sc3ccccc3c2=O)cc1`, which IC50 is on record?
Answer: 0.0939 µM

Question: With `O=c1c2ccc(O)cc2sn1CCc1ccccc1` as the compound, how does the IC50 read?
Answer: 2.55 µM

Question: With `Cc1cccc2c(=O)n(CCc3ccccc3)sc12` as the compound, how does the IC50 read?
Answer: 13.1 µM

Question: For `O=c1c2ccccc2sn1CCc1ccc2ccccc2c1`, which IC50 is on record?
Answer: 0.0542 µM

Biological target: Monoglyceride lipase (Rattus norvegicus, UniProt Q8R431, C201A)
Sequence (Q8R431 whole entry C201A): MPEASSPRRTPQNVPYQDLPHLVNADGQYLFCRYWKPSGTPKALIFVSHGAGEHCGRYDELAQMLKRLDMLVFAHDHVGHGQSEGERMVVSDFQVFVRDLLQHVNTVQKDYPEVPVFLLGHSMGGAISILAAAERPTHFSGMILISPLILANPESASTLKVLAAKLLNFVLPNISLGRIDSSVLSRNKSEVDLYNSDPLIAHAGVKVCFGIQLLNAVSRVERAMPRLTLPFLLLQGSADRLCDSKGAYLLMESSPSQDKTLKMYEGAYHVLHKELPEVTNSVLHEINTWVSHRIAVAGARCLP
Experiment: Inhibition of recombinant rat MGL C201A mutant expressed in human HeLa cells using 2-oleoylglycerol as substrate preincubated for 10 mins followed by substrate addition and measured after 10 mins by LC-MS analysis
Format: cell-based
Conditions: not given

Question: Which IC50 does the source give for `O=c1c2ccccc2sn1NCCCCCNn1sc2ccccc2c1=O` here?
Answer: 0.23 µM

Question: Which IC50 does the source give for `O=c1c2ccccc2sn1NCCCCCCNn1sc2ccccc2c1=O` here?
Answer: 0.114 µM

Question: For `O=c1c2ccccc2sn1NCc1ccccc1`, which IC50 is on record?
Answer: 0.0544 µM

Biological target: Monoglyceride lipase (Rattus norvegicus, UniProt Q8R431, C208A)
Sequence (Q8R431 whole entry C208A): as the sequence (Q8R431 whole entry C201A) above, with A201C, C208A counted along it
Experiment: Inhibition of recombinant rat MGL C208A mutant expressed in human HeLa cells using 2-oleoylglycerol as substrate preincubated for 10 mins followed by substrate addition and measured after 10 mins by LC-MS analysis
Format: cell-based
Conditions: not given

Question: Which IC50 does the source give for `O=c1c2ccccc2sn1NCCCCCNn1sc2ccccc2c1=O` here?
Answer: 0.22 µM

Question: For `O=c1c2ccccc2sn1NCCCCCCNn1sc2ccccc2c1=O`, which IC50 is on record?
Answer: 0.0827 µM

Question: With `O=c1c2ccccc2sn1NCc1ccccc1` as the compound, how does the IC50 read?
Answer: 0.0449 µM

Biological target: Monoglyceride lipase (Rattus norvegicus, UniProt Q8R431, C201A/C208A)
Sequence (Q8R431 whole entry C201A/C208A): as the sequence (Q8R431 whole entry C201A) above, with C208A counted along it
Experiment: Inhibition of recombinant rat MGL C201A/C208A mutant expressed in human HeLa cells using 2-oleoylglycerol as substrate preincubated for 10 mins followed by substrate addition and measured after 10 mins by LC-MS analysis
Conditions: not given

Question: With `O=c1c2ccccc2sn1NCCCCCNn1sc2ccccc2c1=O` as the compound, how does the IC50 read?
Answer: 1.46 µM

Question: For `O=c1c2ccccc2sn1NCCCCCCNn1sc2ccccc2c1=O`, which IC50 is on record?
Answer: 2.08 µM

Question: With `O=c1c2ccccc2sn1NCc1ccccc1` as the compound, how does the IC50 read?
Answer: 0.782 µM

System: not listed separately
Experiment: Drug metabolism in pH 7.4 phosphate buffered saline assessed as N-(2-phenylethyl)-2-[[2-(2-phenylethylcarbamoyl)phenyl]disulfanyl]benzamide formation at 100 uM measured after 60 mins in presence of N-(2-phenylethyl)-2-sulfanyl-benzamide by HR-MS analysis
Conditions: not given
Method in brief: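 Compound 100 μM final (from 10 mM DMSO stock, 1% DMSO) with GSH 200 μM final in 10 mM PBS pH 7.4 at 37 °C; species quantified at t = 60 min by LC/UV (210/254 nm) and HR-MS (Orbitrap, ESI); mean ± SEM, n = 3-4.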

Question: For `O=c1c2ccccc2sn1CCc1ccccc1`, which Drug metabolism is on record?
Answer: Metabolite detected

System: not listed separately
Experiment: Glutathione reactivity in pH 7.4 phosphate buffered saline assessed as GSH-adduct formation by measuring GSH level at 100 uM measured after 60 mins by HR-MS analysis
Format: ADME
Conditions: buffer, pH 7.4, 1 h
Method in brief: (§1)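 BTZ 100 µM final (from 10 mM DMSO stock, 1% DMSO final) with GSH 200 µM final in 10 mM PBS pH 7.4 at 37.0 °C; sampled at 60 min (steady state). GSH, GSSG and BTZ quantified by LC/UV (210 nm for GSH/GSSG, 254 nm for BTZ) against PBS standard curves; products identified by HR-MS (Orbitrap). Mean ± SEM, n = 3-4.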

Question: Which Activity does the source give for `O=c1c2ccccc2sn1CCc1ccccc1` here?
Answer: 73.4 µM

System: not listed separately
Experiment: Glutathione reactivity in pH 7.4 phosphate buffered saline assessed as GSH-adduct formation by measuring oxidized GSH level at 100 uM measured after 60 mins by HR-MS analysis
Format: ADME
Conditions: buffer, pH 7.4, 1 h
Method in brief: as §1

Question: With `O=c1c2ccccc2sn1CCc1ccccc1` as the compound, how does the Activity read?
Answer: 61.8%

System: not listed separately
Experiment: Glutathione reactivity in pH 7.4 phosphate buffered saline assessed as GSH-adduct formation by measuring parent compound level at 100 uM measured after 60 mins by HR-MS analysis
Format: ADME
Conditions: buffer, pH 7.4, 1 h, BLD = below limit of detection
Method in brief: as §1

Question: For `O=c1c2ccccc2sn1CCc1ccccc1`, which Activity is on record?
Answer: Bld

System: N2a
Experiment: Protection against H2O2-induced toxicity in mouse Neuro2a cells assessed as reduction in LDH release at 1 uM preincubated for 30 mins followed by H2O2 challenge and measured after 24 hrs
Format: functional, cell-based
Conditions: not given
Method in brief: (§2)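 Neuro-2a cells seeded 5×10^3/well, after 24 h pretreated with agents 30 min, then H2O2 300 µM for 24 h; LDH release into medium measured by absorbance with cytotoxicity detection kit; mean ± SEM; t test or one-way ANOVA with Dunnett's.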

Question: For `O=c1c2ccccc2sn1CCc1ccccc1`, which Activity is on record?
Answer: Active

Question: For `O=C(Oc1ccc([N+](=O)[O-])cc1)N1CCC(C(O)(c2ccc3c(c2)OCO3)c2ccc3c(c2)OCO3)CC1`, which Activity is on record?
Answer: Active

System: N2a
Experiment: Protection against H2O2-induced toxicity in mouse Neuro2a cells assessed as reduction in LDH release at 1 uM preincubated for 30 mins followed by H2O2 challenge and measured after 24 hrs in presence of CB1 receptor antagonist rimonabant
Format: functional, cell-based
Conditions: not given
Method in brief: as §2

Question: For `O=c1c2ccccc2sn1CCc1ccccc1`, which Activity is on record?
Answer: inactive

Question: For `O=C(Oc1ccc([N+](=O)[O-])cc1)N1CCC(C(O)(c2ccc3c(c2)OCO3)c2ccc3c(c2)OCO3)CC1`, which Activity is on record?
Answer: inactive

System: not listed separately
Experiment: Tmax in C57BL6 mouse plasma at 10 mg/kg, ip by LC-MS/MS analysis
Format: ADME, organism-based
Conditions: not given
Method in brief: (§3)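 Adult male C57/BL6 mice, n=4 per group, single 10 mg/kg i.p. dose, saline vehicle. Plasma and brain collected at set times after injection. Brains homogenized in acetonitrile with 0.1% formic acid and passed through lipid-removal cartridges. Compound quantified by LC-MS/MS on C18 with formic acid water/methanol step gradient; LOQ 0.1 ng/mL, linear 0.1-100.0 ng/mL.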

Question: With `O=c1c2ccccc2sn1CCc1ccccc1` as the compound, how does the Tmax read?
Answer: 15 min

System: not listed separately
Experiment: Tmax in C57BL6 mouse brain at 10 mg/kg, ip by LC-MS/MS analysis
Format: ADME, organism-based
Conditions: not given
Method in brief: as §3

Question: Which Tmax does the source give for `O=c1c2ccccc2sn1CCc1ccccc1` here?
Answer: 15 min

System: not listed separately
Experiment: Ratio of drug level in brain to plasma of C57BL6 mouse at 10 mg/kg, ip by LC-MS/MS analysis
Format: ADME, organism-based
Conditions: not given
Method in brief: as §3

Question: For `O=c1c2ccccc2sn1CCc1ccccc1`, which BPR is on record?
Answer: 4.5%

System: Mus musculus
Experiment: In vivo inhibition of MGL in C57BL6 mouse assessed as increase in 2-AG level at 10 mg/kg, ip measured after 2 hrs by LC-MS/MS analysis
Format: functional, organism-based
Conditions: not given
Method in brief: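 Adult male C57/BL6 mice, n=4 per group, single 10 mg/kg i.p. dose, saline vehicle; brains collected 2 h post-injection; lipids extracted from homogenate and 2-AG measured by LC-MS (triple quadrupole, ESI positive, isocratic C18); two-tailed t test or ANOVA with Dunnett's.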

Question: For `O=c1c2ccccc2sn1CCc1ccccc1`, which inhibition is on record?
Answer: Active
